Experiments:
Assay type in all cases: functional
[1] = system: Teladorsagia circumcincta; test: Anthelmintic efficacy against adult (EL4) Ostertagia circumcincta (O. c) in sheep at dose of 0.15 mg/kg administered orally; details: route oral
Outline: (§1)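 Lambs experimentally infected with mixed gastrointestinal nematodes (H. contortus, O. circumcincta, T. axei, T. colubriformis, C. oncophora, Oe. columbianum) were dosed orally, 1–3 sheep per dose. An untreated infected group of 6 was included, with worm burdens given as the geometric mean number of worms per lamb. Efficacy was scored against adult and, where listed, EL4 stages.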

[2] = system: Trichostrongylus colubriformis; test: Anthelmintic efficacy against Trichostrongylus colubriformis (T.c) in sheep at dose of 0.15 mg/kg administered orally; details: route oral; outline: as §1
[3] = system: Oesophagostomum columbianum; test: Anthelmintic efficacy against Oseophagostomum columbianum (Oe. c) in sheep at dose of 0.25 mg/kg administered orally; details: route oral; outline: as §1
[4] = system: Teladorsagia circumcincta; test: Anthelmintic efficacy against immature (EL4) Ostertagia circumcincta (O. c) in sheep at dose of 0.15 mg/kg administered orally; 20-59%
Trichostrongylus axei [5] = test: Anthelmintic efficacy against Trichostrongylus axei (T.a) in sheep at dose of 0.15 mg/kg administered orally; details: route oral; outline: as §1
Haemonchus contortus [6] = test: Anthelmintic efficacy against adult Haemonchus contortus (H.c) in sheep at dose of 0.15 mg/kg administered orally; details: route oral; outline: as §1
[7] = system: Teladorsagia circumcincta; test: Anthelmintic efficacy against adult Ostertagia circumcincta (O. c) in sheep at dose of 0.25 mg/kg administered orally; details: route oral; outline: as §1
[8] = system: Trichostrongylus colubriformis; test: Anthelmintic efficacy against Trichostrongylus colubriformis (T.c) in sheep at dose of 0.25 mg/kg administered orally; details: route oral; outline: as §1
[9] = system: Trichostrongylus colubriformis; test: Minimal dose necessary to eliminate > 83% of Trichostrongylus colubriformis infection in gerbils
[10] = system: Oesophagostomum columbianum; test: Anthelmintic efficacy against Oseophagostomum columbianum (Oe. c) in sheep at dose of 0.15 mg/kg administered orally; details: route oral; outline: as §1
Cooperia oncophora [11] = test: Anthelmintic efficacy against adult Cooperia oncopphora (C.o) in sheep at dose of 0.25 mg/kg administered orally; details: route oral; outline: as §1
Cooperia oncophora [12] = test: Anthelmintic efficacy against adult Cooperia oncopphora (C.o) in sheep at dose of 0.15 mg/kg administered orally; details: route oral; outline: as §1
Trichostrongylus axei [13] = test: Anthelmintic efficacy against Trichostrongylus axei (T.a) in sheep at dose of 0.25 mg/kg administered orally; details: route oral; outline: as §1
Haemonchus contortus [14] = test: Anthelmintic efficacy against adult Haemonchus contortus (H.c) in sheep at dose of 0.25 mg/kg administered orally; details: route oral; outline: as §1
[15] = system: Trichostrongylus colubriformis; test: Anthelmintic efficacy against Trichostrongylus colubriformis (T.c) in sheep at dose of 0.25 mg/kg administered orally; 60-89%; outline: as §1
Trichostrongylus axei [16] = test: Anthelmintic efficacy against Trichostrongylus axei (T.a) in sheep at dose of 0.25 mg/kg administered orally; 20-59%; outline: as §1
Cooperia oncophora [17] = test: Anthelmintic efficacy against adult Cooperia oncopphora (C.o) in sheep at dose of 0.25 mg/kg administered orally; 60-89%; outline: as §1
[18] = system: Teladorsagia circumcincta; test: Anthelmintic efficacy against adult Ostertagia circumcincta (O. c) in sheep at dose of 0.25 mg/kg administered orally; 60-89%; outline: as §1

Row | SMILES | Efficacy [1] [%] | Efficacy [2] [%] | Efficacy [3] [%] | Efficacy [4] [%] | Efficacy (Trichostrongylus axei [5]) [%] | Efficacy (Haemonchus contortus [6]) [%] | Efficacy [7] [%] | Efficacy [8] [%] | Dose [9] [mg/kg] | Efficacy [10] [%] | Efficacy (Cooperia oncophora [11]) [%] | Efficacy (Cooperia oncophora [12]) [%] | Efficacy (Trichostrongylus axei [13]) [%] | Efficacy (Haemonchus contortus [14]) [%] | Efficacy [15] [%] | Efficacy (Trichostrongylus axei [16]) [%] | Efficacy (Cooperia oncophora [17]) [%] | Efficacy [18] [%]
1 | CC[C@H](C)[C@H]1O[C@]2(C=C[C@@H]1C)C[C@@H]1C[C@@H](C/C=C(\C)[C@@H](O[C@H]3C[C@@H](OC)[C@@H](O[C@H]4C[C@@H](OC)[C@@H](OC(C)=O)[C@H](C)O4)[C@H](C)O3)[C@@H](C)/C=C/C=C3\CO[C@@H]4[C@H](OC(C)=O)C(C)=C[C@@H](C(=O)O1)[C@]34O)O2 | >90 | >90 | >90 | 20 | >90 | >90 | >90 | >90 | 0.25 | >90 | >90 | >90 | >90 | >90 | – | – | – | –
2 | CC[C@H](C)[C@H]1O[C@]2(CC(OC(C)=O)[C@@H]1C)C[C@@H]1C[C@@H](C/C=C(\C)[C@@H](OC3CC(OC)C(OC4CC(OC)C(OC(C)=O)C(C)O4)C(C)O3)[C@@H](C)/C=C/C=C3\CO[C@@H]4[C@H](OC)C(C)=C[C@@H](C(=O)O1)[C@]34O)O2 (stereo partly specified) | – | – | >90 | – | – | – | – | – | 0.5 | – | – | – | – | >90 | 60 | 20 | 60 | 60
